Ten compounds from ChEMBL document CHEMBL1944602, “Synthesis and biological characterisation of sirtuin inhibitors based on the tenovins” (Bioorg Med Chem, 2012) can be followed below.

Each structure is given as a SMILES string. Active and inactive are the calls of the source. No cut-off for these calls is given here. A value given as a limit tells only on which side of the number the result lay.

The target in assay [1] is T1, NAD-dependent protein deacetylase sirtuin-1 (Homo sapiens, UniProt Q96EB6).
T1 sequence (Q96EB6 whole entry): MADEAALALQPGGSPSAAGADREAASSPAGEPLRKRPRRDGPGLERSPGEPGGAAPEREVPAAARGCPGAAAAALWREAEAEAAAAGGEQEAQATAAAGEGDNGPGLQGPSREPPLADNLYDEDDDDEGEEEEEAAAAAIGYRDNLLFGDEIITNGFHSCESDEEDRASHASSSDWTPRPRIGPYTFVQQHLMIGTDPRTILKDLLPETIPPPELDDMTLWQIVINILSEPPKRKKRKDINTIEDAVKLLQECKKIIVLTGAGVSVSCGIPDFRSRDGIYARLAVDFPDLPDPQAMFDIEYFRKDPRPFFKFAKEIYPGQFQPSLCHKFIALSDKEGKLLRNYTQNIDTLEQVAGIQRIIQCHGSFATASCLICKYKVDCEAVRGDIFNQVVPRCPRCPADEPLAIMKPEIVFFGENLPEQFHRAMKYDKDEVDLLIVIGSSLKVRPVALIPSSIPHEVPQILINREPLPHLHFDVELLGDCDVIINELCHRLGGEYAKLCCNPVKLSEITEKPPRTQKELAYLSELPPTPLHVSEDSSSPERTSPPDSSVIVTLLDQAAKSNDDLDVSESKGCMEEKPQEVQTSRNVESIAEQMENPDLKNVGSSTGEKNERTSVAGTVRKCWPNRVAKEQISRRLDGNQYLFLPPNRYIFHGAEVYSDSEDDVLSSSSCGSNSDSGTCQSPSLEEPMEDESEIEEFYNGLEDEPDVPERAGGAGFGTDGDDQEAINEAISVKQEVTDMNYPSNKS
Description: Inhibition of recombinant human SitT1 by Fluor de Lys fluorescence assay.

For assay [2], the target named is T2, NAD-dependent protein deacetylase sirtuin-1 (Homo sapiens) (UniProt Q96EB6).
T2 sequence (whole entry): T1 sequence (Q96EB6 whole entry)
Description: Inhibition of SirT1 in human ARN8 cells assessed as p53 activation at 10 uM by beta-galactosidase reporter gene assay. It counts as cell-based. The method in brief:
(§1)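 p53-dependent transcription measured with a beta-galactosidase reporter in ARN8 cells, run in triplicate. Read-out is the ratio of signal in treated cells to DMSO-control cells, given to 2 significant figures; a positive or negative activity call is also recorded.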
On the technique in general: In a reporter assay the amount or activity of a reporter protein is the signal.

Assay [3] addresses T2, NAD-dependent protein deacetylase sirtuin-1 (Homo sapiens). Description: Inhibition of SirT1 in human ARN8 cells assessed as p53 activation at 20 uM by beta-galactosidase reporter gene assay relative to control. It counts as cell-based. An outline of the steps:
as §1

For assay [4] the target is unchanged. As to the kind of experiment: Inhibition of SirT1 in human ARN8 cells assessed as p53 activation at 20 uM by beta-galactosidase reporter gene assay. Type of assay: cell-based. The method in brief:
as §1

For assay [5] the target is unchanged. Description: Inhibition of SirT1 in human ARN8 cells assessed as p53 activation at 5 uM by beta-galactosidase reporter gene assay relative to control. It counts as cell-based. The method in brief: as §1
Assay [6] has the same target. As to the kind of experiment: Inhibition of SirT1 in human ARN8 cells assessed as p53 activation at 5 uM by beta-galactosidase reporter gene assay. Type of assay: cell-based. An outline of the steps: as §1
The target is the same in assay [7]. As to the kind of experiment: Inhibition of SirT1 in human ARN8 cells assessed as p53 activation at 10 uM by beta-galactosidase reporter gene assay relative to control. Type of assay: cell-based. An outline of the steps: as §1
For assay [8], the target named is T3, NAD-dependent protein deacetylase sirtuin-2 (Homo sapiens, UniProt Q8IXJ6).
T3 sequence (Q8IXJ6 whole entry): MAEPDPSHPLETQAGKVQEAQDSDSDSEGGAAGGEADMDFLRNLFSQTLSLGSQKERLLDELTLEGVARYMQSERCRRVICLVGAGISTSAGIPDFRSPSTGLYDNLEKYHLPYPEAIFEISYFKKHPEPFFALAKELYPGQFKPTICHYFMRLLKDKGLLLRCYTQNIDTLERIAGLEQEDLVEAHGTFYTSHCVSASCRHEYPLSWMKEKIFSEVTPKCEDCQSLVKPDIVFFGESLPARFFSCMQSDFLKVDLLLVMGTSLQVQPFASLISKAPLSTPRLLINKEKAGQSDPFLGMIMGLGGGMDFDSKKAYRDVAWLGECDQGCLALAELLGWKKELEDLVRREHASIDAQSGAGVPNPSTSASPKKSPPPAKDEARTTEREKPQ
Description: Inhibition of recombinant human SitT2 by Fluor de Lys fluorescence assay.

Assay [9] concerns the target T2, NAD-dependent protein deacetylase sirtuin-1 (Homo sapiens). Description: Inhibition of recombinant human SitT1 at 60 uM by Fluor de Lys fluorescence assay. An outline of the steps: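 Human recombinant SirT1 deacetylation measured with the Fluor de Lys fluorescence kit at a fixed 60 µM inhibitor. Tested on two separate occasions; percent inhibition reported as a mean weighted to the standard error.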

Usually IC50 stands for the point on the concentration scale where inhibition reaches its midpoint. In general, inhibition refers to the change of the read-out against control, counted positive when it falls. `CN(C)CCCCC(=O)Nc1ccc(NC(=S)NC(=O)c2ccc(Cl)cc2)cc1`: the IC50 in assay [1] and in assay [8] was greater than 90 µM throughout. In addition, the inhibition result in [2], in assay [4] and in assay [6] was “inactive” each time. For the same compound, the fold change (FC) is 1.01 in assay [3], 1.1 in assay [5] and 1.2 in assay [7]. In assay [9], the inhibition was determined as 53.4%.

For the compound `Cc1ccc(C(=O)NC(=S)Nc2ccc(NC(=O)CCCCN(C)C)cc2)cc1`, the half-inhibitory concentration (IC50) in assay [1] and in assay [8] was greater than 90 µM in each case. In addition, the inhibition entry in [2], in assay [4] and in assay [6] was “inactive” in each case. The values for the fold change (FC) in assay [3], in assay [5] and in [7] were 1.1, 1.2 and 1.1, respectively. For the same compound, in [9], the inhibition turned out to be 47.3%.

As to `CN(C)CCCCC(=O)Nc1ccc(NC(=S)NC(=O)c2ccc(Cl)c(Cl)c2)cc1`, the inhibition entry in assay [2], in [4] and in [6] was “inactive” each time. For the same compound, the fold change (FC) in assay [3] stood at 0.97; in [5] it was 1.04; in assay [7], 1.1. Further, in assay [9], the inhibition amounted to 8.1%.

With `CC(C)c1ccc(C(=O)NC(=S)Nc2ccc(NC(=O)CCCCN(C)C)cc2)cc1`, the IC50 in assay [1] is 42.7 µM; in assay [8] it was 5.71 µM. Also, the inhibition entry in assay [2], in assay [4] and in assay [6] was “Active” in each case. The fold change (FC) was found to be 12 in assay [3], 8.7 in assay [5] and 11.1 in assay [7]. For the same compound, in assay [9], the inhibition was 52.9%.

Regarding `CN(C)CCCCC(=O)Nc1ccc(NC(=S)NC(=O)c2ccc(C(C)(C)C)c(Br)c2)cc1`, the inhibition entry in [2] and in assay [6] was “inactive” each time. Besides, the fold change (FC) in [3] was determined as 1.4; in assay [5], 1.1; in [7] it was 1.1. The inhibition entry in [4] was “Active”. Besides, in assay [9], the inhibition stood at 93.5%.

Take `CN(C)CCCCC(=O)Nc1ccc(NC(=S)NC(=O)c2cccc(Cl)c2)cc1`: the inhibition entry in assay [2], in [4] and in assay [6] was “inactive” throughout. For the same compound, the fold change (FC) in assay [3] turned out to be 1; in assay [5], 1.1; in assay [7], 1.1. In addition, in assay [9], the inhibition worked out at 29.2%.

With `CN(C)CCCCNC(=O)c1ccc(NC(=S)NC(=O)c2ccc(C(C)(C)C)cc2)cc1`, the IC50 in [1] turned out to be 17.9 µM; in [8] it was 12.4 µM. In addition, the inhibition result in assay [2] and in assay [4] was “Active” each time. Besides, the fold change (FC) amounted to 5.5 in assay [3] and 3.9 in assay [7]. In addition, in assay [9], the inhibition amounted to 72.5%.

Take `CCCCCc1ccc(C(=O)NC(=S)Nc2ccc(NC(=O)CCCCN(C)C)cc2)cc1`: the half-maximal inhibitory concentration (IC50) worked out at 36.7 µM in assay [1] and 5.6 µM in assay [8]. Also, the inhibition result in assay [2] and in assay [6] was “inactive” throughout. Besides, the fold change (FC) is 1.2 in [3], 1.1 in assay [5] and 1.1 in assay [7]. Besides, in [9], the inhibition turned out to be 73.2%.

With `CN(C)CCCCC(=O)Nc1ccc(NC(=S)NC(=O)c2cccc(Br)c2)cc1`, the inhibition entry in [2] and in [6] was “inactive” throughout. Further, the values for the fold change (FC) in assay [3], in [5] and in [7] were 1.2, 1.1 and 1.2, respectively. Besides, the inhibition in assay [9] came out at 70.5%.

Regarding `COc1cccc(C(=O)NC(=S)Nc2ccc(NC(=O)CCCCN(C)C)cc2)c1`, the inhibition entry in assay [2], in [4] and in assay [6] was “inactive” throughout. Besides, the fold change (FC) in assay [3] was determined as 1.2; in [5] it was 1.1; in [7], 1.1. In addition, the inhibition in assay [9] is 25.3%.
